RBBP9 inhibitor: human RBBP9 inhibitors, primary screen, biochemical, fluorescence polarization, FP-Rh probe, HTS; Serine hydrolase RBBP9 (Homo sapiens), O75884; recombinant RBBP9; inhibition, % at 7.94 µM; hit rate 0.2% among 220,000;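 active = inhibition above the campaign mean of all tested compounds plus 3 SD, cut at about 14% in these data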
Target sequence (O75884 whole entry, looked up): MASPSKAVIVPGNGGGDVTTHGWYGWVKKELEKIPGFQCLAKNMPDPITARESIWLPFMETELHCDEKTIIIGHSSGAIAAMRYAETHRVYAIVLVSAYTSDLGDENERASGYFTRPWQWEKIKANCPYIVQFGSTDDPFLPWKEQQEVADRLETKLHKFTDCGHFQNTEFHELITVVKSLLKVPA
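System: RBBP9 protein / Quantity: 2.5 µM RBBP9 dispensing solution, before mixing / Also added: Serine-hydrolase probe FP-Rh, 375 nM pre-mixing / Dosing: 7.94 µM single dose, 0.794% DMSO / Timing: enzyme-compound preincubation 30 min, then probe labeling 45 min, 25 °C / Signal: FP readout at 525/598 nm / Controls: DMSO-treated enzyme wells and wells lacking RBBP9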
14-3-3 Bad inh: inhibitors of 14-3-3 zeta/Bad binding, primary screen, biochemical, TR-FRET, bovine 14-3-3 zeta; 14-3-3 protein zeta/delta (Bos taurus), P63103; TR-FRET 14-3-3zeta/Dy647-pBad peptide displacement, 1 h; inhibition, % at 21.7 µM; hit rate 0.71% among 220,000; AID 781, 2007;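 active = inhibition above about 70%, limit read from the data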
Target sequence (P63103 whole entry, looked up): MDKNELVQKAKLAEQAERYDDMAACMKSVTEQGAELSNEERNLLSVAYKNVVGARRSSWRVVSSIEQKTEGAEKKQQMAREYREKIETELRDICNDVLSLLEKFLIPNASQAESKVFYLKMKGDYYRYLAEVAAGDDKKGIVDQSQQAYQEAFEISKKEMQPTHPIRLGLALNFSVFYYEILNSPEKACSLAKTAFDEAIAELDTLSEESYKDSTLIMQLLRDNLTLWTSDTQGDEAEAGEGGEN
PKD1 kinase inh: inhibitors of human PKD1 kinase, biochemical, fluorescence polarization. PKD1 kinase fluorescence polarization assay. inhibition, % (test concentration not listed). hit rate 0.056% among 200,000. AID 797, 2007
eIF4E-4G inh: eIF4E–eIF4G protein interaction inhibitors, primary screen, biochemical, uHTS, TR-FRET, eIF4GI fragment. Eukaryotic translation initiation factor 4E (Mus musculus) + Eukaryotic translation …. TR-FRET eIF4E-eIF4GI(517-606) binding, 2 h. inhibition, % at 21.7 µM. hit rate 0.37% among 220,000. AID 782, 2007;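 active = inhibition above about 30%, limit read from the data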
EBV gp42 inh: Epstein-Barr virus gp42 inhibitors, primary screen, biochemical, uHTS, fluorescence polarization; AID 1085, 2008; Fluorescence polarization binding assay, mP read-out; inhibition, % (tested at 21.74 µM); Glycoprotein 42 (Epstein-Barr virus (strain AG876)), Q1HVG2; hit rate 0.42% among 220,000
Large screens that a line does not name were inactive; [ ] = remark or other dose. Shown are actives, neighbours in structure and some others; about 1.6% of the full set was active somewhere. Rule as the data show it, unless noted: active = inhibition above about 50%; inactive = the rest.

O=S(=O)(c1ccc2nc(Cc3cccc(C(F)(F)F)c3)[nH]c2c1)N1CCOCC1	none
COc1ccc(N2CSC3=C(C#N)C(c4cccs4)CC(=O)N3C2)cc1 (stereo unspecified)	eIF4E-4G inh 47[fluorescence artefact?]
Cc1nn(C)c(C)c1CN(C)C(=O)C1c2ccccc2Oc2ccccc21	EBV gp42 inh 81
COc1ccc(-c2ccc(C#N)c(SCC(=O)Nc3sc4c(c3C#N)CCC4)n2)cc1OC	14-3-3 Bad inh 92[fluorescence artefact?]
CCn1c(=N)n(CC(=O)c2cccc([N+](=O)[O-])c2)c2ccccc21	14-3-3 Bad inh 74[fluorescence artefact?]
COc1ccc(NC2=NCC(=O)N2Cc2cccs2)cc1	14-3-3 Bad inh 75, eIF4E-4G inh 43
Cc1cccc(NC(=O)Cn2cnc3ccccc3c2=O)c1C	14-3-3 Bad inh 92
O=C(OCCN1C(=O)c2cccc3c(N4CCOCC4)ccc(c23)C1=O)c1cc(Cl)cc(Cl)c1	eIF4E-4G inh 33[fluorescence artefact?], EBV gp42 inh 132
O=C(O)c1cc(S(=O)(=O)NCC2CCCO2)ccc1Cl (stereo unspecified)	none
CC(C)(C)c1[nH]nc2c1C(c1ccc(OC(=O)c3ccco3)cc1)C(C#N)=C(N)O2 (stereo unspecified)	eIF4E-4G inh 43
CS(=O)(=O)N(CC(=O)Nc1cccnc1)c1ccc2c(c1)OCCO2	none
COc1ccccc1N1CCN(S(=O)(=O)Cc2ccccc2Cl)CC1	eIF4E-4G inh 31
CC1CCc2c(sc3ncnc(N4CCN(S(=O)(=O)c5cccc6nonc56)CC4)c23)C1 (stereo unspecified)	none (no result: 14-3-3 Bad inh, eIF4E-4G inh, EBV gp42 inh)
CCn1c2ccccc2c2cc(NC(=O)c3cc(OC)cc(OC)c3)ccc21	none
Cc1ccc(-c2ccc(/C=C3\C(=O)ON=C3c3ccccc3)o2)c([N+](=O)[O-])c1	none
CCOC(=O)C1CCCN(c2nc(C)nc3c2oc2ccccc23)C1 (stereo unspecified)	14-3-3 Bad inh 83
CSC(=S)NCc1cccnc1	none
O=C(c1ccco1)[C@@H]1[C@@H]2C(=O)N(c3ccc(F)cc3)C(=O)[C@@H]2C2c3ccccc3C=CN21 (stereo partly specified)	EBV gp42 inh 54
O=c1c(CN2CCN(Cc3ccccc3)CC2)coc2ccc(Cl)cc12	14-3-3 Bad inh 72
COc1ccc(NC(=O)CSc2ccc3c4c(cccc24)C(=O)c2ccccc2-3)cc1	EBV gp42 inh 133
COc1ccc(Cl)cc1NC(=O)C(OC)c1ccccc1 (stereo unspecified)	14-3-3 Bad inh 87
Cc1nc2ccccc2n1CC(=O)NC1CCCC1	14-3-3 Bad inh 71
COc1ccc(S(=O)(=O)c2c(N)n(Cc3ccco3)c3nc4ccccc4nc23)cc1	EBV gp42 inh 50
N=C1/C(=C\c2ccc(-c3cc(Cl)cc(Cl)c3)o2)C(=O)N=C2SC=C(c3ccccc3)N12	none
CCOc1ccc(C(=O)Nc2cc(-c3nc4ccccc4[nH]3)ccc2Cl)cc1[N+](=O)[O-]	none
CCOc1cc(C2C(C#N)=C(N)OC(C)=C2C(C)=O)c(Br)c(Br)c1OC(C)C (stereo unspecified)	none
Cc1ccc(CN2CC(C(=O)Nc3ccc(F)c([N+](=O)[O-])c3)CC2=O)cc1 (stereo unspecified)	none
CC(=O)Nc1sc(C)c(C)c1C(=O)OC(C)C	none
C/C=C(\C)CN1CCN(c2ccccc2)CC1	14-3-3 Bad inh 74
COc1ccccc1NC(=O)/C(C#N)=C/c1cc([N+](=O)[O-])ccc1N1CCCC1	EBV gp42 inh 161
O=C(OC(C(=O)NCc1ccco1)C(OC(=O)c1ccccc1)C(=O)NCc1ccco1)c1ccccc1 (stereo unspecified)	none
COc1ccc(CCNC(=O)CCC(=O)Nc2ccc3nc(N4CCN(C)CC4)cc(C)c3c2)cc1OC	none
CC(=O)OC1=C(C#N)Cn2ccc3cccc1c32	eIF4E-4G inh 32
O=C1CCCC(O)=C1C(C#Cc1ccccc1)C1=C(O)CCCC1=O	eIF4E-4G inh 42[fluorescence artefact?]
N#Cc1cc2c(nc1SCC(=O)Nc1sc3c(c1C#N)CCC3)CCC2	none
CC(=O)Nc1ccc(OCCCNC(=O)c2c(-c3ccccc3)noc2C)cc1	eIF4E-4G inh 35 (no result: PKD1 kinase inh)
CCOC(=O)C1(Cc2ccc(OC)cc2)CCN(C(=O)CN2CCCCC2=O)CC1	none
CCSc1nc2sc3c(c2c(=O)[nH]1)CCCC3	EBV gp42 inh 66
O=c1c2c(nc3nc(NCc4cccc(Cl)c4)[nH]n13)CCC2	14-3-3 Bad inh 72
O=C(CN1CCN(C2CCCCC2)CC1)Nc1ccccc1-c1ccccc1	14-3-3 Bad inh 83
OC(COCC1COc2ccccc2O1)CN1CCN(c2ccccn2)CC1 (stereo unspecified)	14-3-3 Bad inh 80
NC(=S)n1[nH]c(-c2ccc([N+](=O)[O-])cc2)c(N=Nc2cccc([N+](=O)[O-])c2)c1=O	14-3-3 Bad inh 91, EBV gp42 inh 100
COc1cccc(CC2(CO)CCCN(CC3=Cc4cc(Cl)ccc4OC3)C2)c1 (stereo unspecified)	none
COC(=O)C1=NN(c2ccc(C)cc2)C2C(=O)N(c3ccccc3OC)C(=O)C12 (stereo unspecified)	none (no result: PKD1 kinase inh)
Cc1cccc(NC(=O)CCS(=O)(=O)c2cccc3nsnc23)c1C	none
Oc1c(C(c2cccs2)N2CCN(c3ccccc3)CC2)ccc2cccnc12 (stereo unspecified)	eIF4E-4G inh 36[fluorescence artefact?]
Cc1nn(C)c(C)c1CN(C)C(=O)C1(C)CC1(Br)Br (stereo unspecified)	none
CC1CC(CCC(=O)NC(=S)Nc2ccc(Cl)cn2)C(=O)O1 (stereo unspecified)	none
Cn1c(N)c(C(=O)COC(=O)CC(NC(=O)c2ccccc2Cl)c2ccccc2)c(=O)n(C)c1=O (stereo unspecified)	none
COc1cc(N2CCCC2)c(OC)cc1/C=C(/C#N)c1ccc(Br)cc1	EBV gp42 inh 95
COc1ccc([N+](=O)[O-])cc1NC(=O)c1ccc(Br)s1	14-3-3 Bad inh 74
Cc1c(C(=O)NCCSCc2c(F)cccc2Cl)cnn1-c1ccc(Cl)cc1	EBV gp42 inh 52 (no result: PKD1 kinase inh)
CCOC(=O)C1CCN(C(=O)c2cc3c(=O)n4ccccc4nc3n2C)CC1	none
CC1(C)CC(Cc2nc(=S)[nH][nH]2)C(=O)O1 (stereo unspecified)	none
O=C(N/N=C/c1cc(Cl)cc([N+](=O)[O-])c1O)NC12CC3CC(CC(C3)C1)C2	EBV gp42 inh 52
CC(C)CNC(=S)NC(=O)c1ccc(F)cc1	none
Cc1sc2nc(CN3CCOCC3)nc(N3CCC(C(N)=O)CC3)c2c1C	none (no result: 14-3-3 Bad inh, eIF4E-4G inh, EBV gp42 inh)
CCOC(=O)c1ccc(N2C(=O)C3C(C2=O)C(C(=O)c2ccc(Cl)cc2)N2CCCC32)cc1 (stereo unspecified)	EBV gp42 inh 94
S=C(Nc1ccc(Br)cc1)NC1CCCCC1	none
CCOC(=O)N1CCN=C1SCc1ccc(Cl)c(Cl)c1	none
COc1ccc(CN2CCN(C(=O)c3cccnc3)CC2)cc1Br	none
